# Assays:
# [1] = target: Serine/threonine-protein kinase pim-2 (Homo sapiens) (UniProt Q9P1W9); experiment: Inhibition of PIM2 (unknown origin)
# [2] = target: Macrophage colony-stimulating factor 1 receptor (Homo sapiens) (UniProt P07333); experiment: Inhibition of human CSF1R (564 to 939 amino acid residues) assessed as enzyme activity at 10 uM by KINOMEScan assay expressed in bacterial system assessed as enzyme activity at 10 uM by KINOMEScan assay; parameters: scale not given: the % may be the effect or the level left
# Procedure, shortened: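 Competition binding screen on a 100-kinase KINOMEscan panel, compound tested at a single 10 μM concentration. Primary binding read-out expressed as % Ctrl = (test compound signal − positive control signal)/(negative control signal − positive control signal) × 100, with lower values meaning stronger binding.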
# [3] = target: High affinity nerve growth factor receptor (Homo sapiens) (UniProt P04629); experiment: Inhibition of human TRKA (475 to 790 amino acid residues) assessed as enzyme activity at 10 uM by KINOMEScan assay; parameters: scale not given: the % may be the effect or the level left
# Procedure, shortened: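 Commercial KINOMEscan binding panel of 100 kinases, test compound at 10 μM. Results are primary-screen binding interactions expressed as % Ctrl = (test compound signal − positive control signal)/(negative control signal − positive control signal) × 100. Lower % Ctrl means stronger binding.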
# High affinity nerve growth factor receptor (Homo sapiens), sequence (P04629 33-796 limits assumed): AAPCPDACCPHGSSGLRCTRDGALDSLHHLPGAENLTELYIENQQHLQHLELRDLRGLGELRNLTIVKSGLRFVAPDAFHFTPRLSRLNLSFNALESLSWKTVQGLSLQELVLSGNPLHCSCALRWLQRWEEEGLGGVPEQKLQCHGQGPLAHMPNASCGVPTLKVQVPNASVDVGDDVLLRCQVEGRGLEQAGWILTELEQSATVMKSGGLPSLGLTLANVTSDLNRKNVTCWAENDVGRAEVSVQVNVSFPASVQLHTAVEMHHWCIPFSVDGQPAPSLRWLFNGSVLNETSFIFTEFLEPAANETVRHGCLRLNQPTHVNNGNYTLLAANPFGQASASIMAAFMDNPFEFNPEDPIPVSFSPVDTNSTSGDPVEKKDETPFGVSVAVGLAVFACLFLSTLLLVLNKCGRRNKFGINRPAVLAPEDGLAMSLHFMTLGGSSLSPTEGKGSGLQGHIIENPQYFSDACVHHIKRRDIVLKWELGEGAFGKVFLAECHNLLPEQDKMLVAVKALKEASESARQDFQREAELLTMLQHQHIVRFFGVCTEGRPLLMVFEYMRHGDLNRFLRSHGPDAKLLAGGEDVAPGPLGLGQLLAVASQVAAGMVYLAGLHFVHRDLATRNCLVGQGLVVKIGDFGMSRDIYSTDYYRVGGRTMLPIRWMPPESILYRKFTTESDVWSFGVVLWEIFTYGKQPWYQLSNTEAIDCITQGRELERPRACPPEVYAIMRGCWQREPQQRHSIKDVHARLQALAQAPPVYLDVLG
# Macrophage colony-stimulating factor 1 receptor (Homo sapiens), sequence (P07333 whole entry, the tested form may be a part): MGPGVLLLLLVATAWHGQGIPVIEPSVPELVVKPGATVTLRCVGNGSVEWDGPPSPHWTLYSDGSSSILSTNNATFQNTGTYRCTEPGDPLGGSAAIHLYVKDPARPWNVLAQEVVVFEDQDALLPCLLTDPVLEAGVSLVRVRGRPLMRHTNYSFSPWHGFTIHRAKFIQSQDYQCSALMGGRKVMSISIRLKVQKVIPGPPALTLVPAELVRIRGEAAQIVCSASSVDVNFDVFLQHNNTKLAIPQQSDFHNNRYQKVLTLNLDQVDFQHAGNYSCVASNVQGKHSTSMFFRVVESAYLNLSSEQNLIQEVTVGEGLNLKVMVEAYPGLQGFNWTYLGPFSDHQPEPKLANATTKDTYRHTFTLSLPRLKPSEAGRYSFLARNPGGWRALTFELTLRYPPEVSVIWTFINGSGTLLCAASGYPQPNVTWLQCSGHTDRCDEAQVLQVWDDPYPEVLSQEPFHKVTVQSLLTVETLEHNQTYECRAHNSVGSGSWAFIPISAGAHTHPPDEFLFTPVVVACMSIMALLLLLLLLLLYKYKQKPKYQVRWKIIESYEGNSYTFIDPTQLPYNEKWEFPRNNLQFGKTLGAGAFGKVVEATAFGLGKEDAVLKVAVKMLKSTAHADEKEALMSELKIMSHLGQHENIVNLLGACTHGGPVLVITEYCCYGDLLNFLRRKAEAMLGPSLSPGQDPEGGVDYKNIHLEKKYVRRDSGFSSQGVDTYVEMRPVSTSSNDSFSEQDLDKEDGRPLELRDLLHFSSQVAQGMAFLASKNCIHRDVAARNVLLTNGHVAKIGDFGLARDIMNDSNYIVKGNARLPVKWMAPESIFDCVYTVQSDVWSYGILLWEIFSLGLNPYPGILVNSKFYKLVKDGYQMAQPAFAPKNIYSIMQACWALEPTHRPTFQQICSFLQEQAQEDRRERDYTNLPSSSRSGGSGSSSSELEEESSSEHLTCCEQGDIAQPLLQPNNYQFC
# Serine/threonine-protein kinase pim-2 (Homo sapiens), sequence (Q9P1W9 whole entry, looked up, the tested form may be a part): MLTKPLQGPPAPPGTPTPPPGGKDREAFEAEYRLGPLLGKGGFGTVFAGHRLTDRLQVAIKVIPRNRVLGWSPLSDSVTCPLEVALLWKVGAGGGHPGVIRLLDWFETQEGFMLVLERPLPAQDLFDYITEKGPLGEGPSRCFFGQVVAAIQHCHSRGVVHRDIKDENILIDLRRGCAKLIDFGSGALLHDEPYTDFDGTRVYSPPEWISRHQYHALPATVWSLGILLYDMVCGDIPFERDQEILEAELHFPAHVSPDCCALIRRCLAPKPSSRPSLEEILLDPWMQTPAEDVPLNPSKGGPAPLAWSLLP
smiles,measurement,setting,value
O=C1C2=C(C(=O)c3c(O)ccc(O)c31)[C@@H](O)[C@@H](O)[C@@H](O)C2,% of MOE kinase hits,[1],29%
same,Activity,[2],77%
same,Activity,[3],78%

# From ChEMBL document CHEMBL3808372, “Identification of quinones as novel PIM1 kinase inhibitors” (Bioorg Med Chem Lett, 2016)
